Experimental data from different studies.
Each line is one published result; the experiments were not run side by side.
EGFR L861Q: Epidermal growth factor receptor (EGFR, Homo sapiens, UniProt P00533, L861Q)
EGFR G719S: Epidermal growth factor receptor (EGFR, Homo sapiens, UniProt P00533, G719S)
EGFR L858R: Epidermal growth factor receptor (EGFR, Homo sapiens, UniProt P00533, L858R)
EGFR L858R/T790M: Epidermal growth factor receptor (EGFR, Homo sapiens, UniProt P00533, L858R/T790M)
EGFR A750P/del747-749: Epidermal growth factor receptor (EGFR, Homo sapiens, UniProt P00533, A750P/del747-749)
EGFR del747-750/T751S: Epidermal growth factor receptor (EGFR, Homo sapiens, UniProt P00533, del747-750/T751S)
EGFR del752-759: Epidermal growth factor receptor (EGFR, Homo sapiens, UniProt P00533, del752-759)
EGFR: Epidermal growth factor receptor (EGFR, Homo sapiens, UniProt P00533)

| Structure (SMILES) | target | read-out | technique | concentration | remaining binding [%] |
| --- | --- | --- | --- | --- | --- |
| c1cnn2ncc(-c3ccnc(N4CCC45COC5)n3)c2c1 | EGFR L861Q | binding |  | 1 µM | 96 |
| O=C(NCCCN1CCOCC1)c1ccc(Nc2nccc(-c3cc4ccccc4s3)n2)cc1 | EGFR G719S | binding | competition with immobilised ligand | 1 µM | 100 |
| CN(C)c1nccc(-c2cnc3ncccn23)n1 | Epidermal growth factor receptor (EGFR, Homo sapiens, UniProt P00533, T790M) | binding |  | 1 µM | 58 |
| CN1CCN(c2ccc(Nc3nccc(-c4cccc([N+](=O)[O-])c4)n3)cc2C(F)(F)F)CC1 | EGFR L858R | binding |  | 10 µM | 72 |
| CCC(=N\O)/C(C)=C/c1ccc(F)cc1 | EGFR L858R | cell-free assay | competition with immobilised ligand | 1 µM | 65 |
| COc1cnc(Nc2cccc(S(N)(=O)=O)c2)nc1N1CCN(c2ccccc2)C(=O)C1 | EGFR L861Q | binding | competition with immobilised ligand | 1 µM | 100 |
| Cc1cnc(Nc2ccc(C(=O)N3CCC(N4CCCC4)CC3)cc2)nc1-c1cc2ccccc2s1 | EGFR L858R/T790M | binding | competition with immobilised ligand | 1 µM | 59 |
| O=C(NCC1CCOCC1)c1n[nH]cc1NC(=O)c1c(F)cccc1F | EGFR A750P/del747-749 | binding | competition with immobilised ligand | 1 µM | 96 |
| CN(c1ccnc(CNc2nc(Nc3ccc4c(c3)CC(=O)N4)ncc2C(F)(F)F)n1)S(C)(=O)=O | EGFR del747-750/T751S | cell-free assay | competition with immobilised ligand | 1 µM | 83 |
| CCN1CCN(Cc2ccc(C(=O)Nc3ccc(C)c(Oc4ccc5c(c4)CC(=O)N5)c3)cc2C(F)(F)F)CC1 | EGFR del752-759 | binding | competition with immobilised ligand | 1 µM | 100 |
| O=C1NC(c2ccccn2)Sc2ccccc21 (centres unmarked) | EGFR del747-750/T751S | cell-free assay | competition with immobilised ligand | 1 µM | 68 |
| Cc1ccc(NC(=O)c2ccc(CN3CCN(C)CC3)cc2)cc1Nc1nccc(-c2cccnc2)n1 | EGFR | cell-free assay | competition with immobilised ligand | 0.1 µM | 100 |
| CC1CCCN1c1nccc(-c2cnn3ncccc23)n1 (centres unmarked) | EGFR | binding |  | 1 µM | 100 |
| COc1ncc2cc3ccccc3nc2c1C#N | EGFR G719S | cell-free assay | competition with immobilised ligand | 5 µM | 95 |
| O=C(NCCCN1CCOCC1)c1ccc(Nc2ncc(Cl)c(-c3ccc(Cl)s3)n2)cc1 | EGFR A750P/del747-749 | binding | competition with immobilised ligand | 1 µM | 72 |
| CN1CCN(c2ccc(Nc3nccc(-c4ccccc4)n3)cc2C(F)(F)F)CC1 | EGFR L858R | binding |  | 10 µM | 84 |
| CNC(=O)[C@@H]1CC[C@@H](n2c(-c3ccc4cnccc4c3)nc3ccc(C(=O)NCc4cccc(C(N)=O)c4)cc32)C1 | EGFR G719S | binding | competition with immobilised ligand | 1 µM | 100 |
| N#Cc1ccccc1CSc1nnc2c(n1)[nH]c1ccccc12 | EGFR L858R | binding | competition with immobilised ligand | 10 µM | 100 |

| Structure (SMILES) | target | read-out | technique | concentration | remaining binding [%] |
| --- | --- | --- | --- | --- | --- |
| COc1cnc(Nc2cccc(S(N)(=O)=O)c2)nc1N1CCN(c2ccccc2)CC1 | EGFR L858R/T790M | binding | competition with immobilised ligand | 1 µM | 87 |
| CS(=O)(=O)NCC[C@H](NC(=O)c1cncc2c1cnn2-c1ccc(F)cc1)c1ccnc(S(C)(=O)=O)c1 | EGFR G719S | cell-free assay | competition with immobilised ligand | 1 µM | 75 |
| C[C@H]1CCN(c2nccc(-c3cnn4ncccc34)n2)C1 | EGFR L861Q | binding |  | 1 µM | 81 |
| CNC(=O)Nc1ccc2c(c1)CC[C@@]21OC(=O)N(CC(=O)N(Cc2ccc(F)cc2)[C@@H](C)C(F)(F)F)C1=O | Epidermal growth factor receptor (EGFR, Homo sapiens, UniProt P00533, del747-752/P753S) | cell-free assay | competition with immobilised ligand | 1 µM | 64 |
| F[C@@H]1CCN(c2nccc(-c3cnn4ncccc34)n2)C1 | EGFR | binding |  | 1 µM | 91 |
| O=C1CCc2cc(Nc3cc(OC4CCOCC4)c([N+](=O)[O-])cc3Cl)ccc2N1 | EGFR L861Q | cell-free assay | competition with immobilised ligand | 1 µM | 100 |
| O=C(c1ccc(Nc2nccc(-c3cc4ccccc4s3)n2)cc1)N1CCC(N2CCCC2)CC1 | EGFR L861Q | binding | competition with immobilised ligand | 1 µM | 89 |
| O=C(Nc1c[nH]nc1C(=O)NC1CCNCC1)c1cc(F)cc(F)c1 | EGFR del752-759 | binding | competition with immobilised ligand | 1 µM | 100 |
| O=C(c1ccc(Nc2ncc(Cl)c(-c3cc4ccccc4s3)n2)cc1)N1CCC(N2CCCC2)CC1 | EGFR G719S | binding | competition with immobilised ligand | 1 µM | 98 |
| Cc1cnn2ncc(-c3ccnc(N(C)C)n3)c2c1 | EGFR L858R | binding |  | 1 µM | 100 |
| Nc1ncc2c(n1)-c1c([nH]c3ccc(C#CC4CC4)cc13)CCCC2 | EGFR A750P/del747-749 | binding | competition with immobilised ligand | 1 µM | 84 |
| CN(CCCC(F)(F)F)c1nccc(-c2cnn3ncccc23)n1 | Epidermal growth factor receptor (EGFR, Homo sapiens, UniProt P00533, del746-750) | binding |  | 1 µM | 80 |
| C[C@H](NC(=O)c1cnc2n1[C@](C)(Cc1ccc(C#N)cc1)C(=O)N2c1cc(Cl)c(F)c(Cl)c1)C(=O)NC1(c2ccccn2)CC1 | EGFR del752-759 | cell-free assay | competition with immobilised ligand | 1 µM | 100 |
| c1cncc(-c2cccc(Nc3nccc(NC4CCCCC4)n3)c2)c1 | Epidermal growth factor receptor (EGFR, Homo sapiens, UniProt P00533, G719C) | binding | competition with immobilised ligand | 10 µM | 70 |
| O=C(c1ccc(Nc2ncc(Cl)c(-c3ccc(Cl)s3)n2)cc1)N1CCC(N2CCCC2)CC1 | EGFR del747-750/T751S | binding | competition with immobilised ligand | 1 µM | 100 |
| C[C@@H]1CN(c2cc(-c3n[nH]c4ccc(OC5(C)CC5)cc34)ncn2)C[C@H](C)O1 | EGFR G719S | cell-free assay | competition with immobilised ligand | 0.1 µM | 59 |
| N[C@H]1CCN(c2nccc(-c3cnn4ncccc34)n2)C1 | EGFR | binding |  | 1 µM | 100 |
